pIC50: −log10 of the molar value. Calls of active or inactive are those of the source. The calls are words filed in the database; no cut-off is given here. Where a SMILES comes first, the peptide text is derived from it. [ ]: non-standard residue; d: D form. The star is where a group is joined. Cbz = O=C(OCc1ccccc1)*
How the values were obtained:
[1] = molecular target: T1, Transitional endoplasmic reticulum ATPase (Homo sapiens, UniProt P55072); experiment: Inhibition of His6-tagged p97 (unknown origin) expressed in Escherichia coli BL21 (DE3) assessed as reduction in ATPase activity measured after 60 mins by biomol green reagent based assay
How it was run: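 His6-p97 expressed in E. coli BL21(DE3), purified by Ni-NTA and gel filtration (500–600 kDa fractions, ≥95% pure). Phosphate read by Biomol Green at 635 nm. Eight-dose titrations; IC50 from six replicates. Thiol tests added DTT or cysteine during preincubation.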
Target sequence in this assay (P55072 whole entry): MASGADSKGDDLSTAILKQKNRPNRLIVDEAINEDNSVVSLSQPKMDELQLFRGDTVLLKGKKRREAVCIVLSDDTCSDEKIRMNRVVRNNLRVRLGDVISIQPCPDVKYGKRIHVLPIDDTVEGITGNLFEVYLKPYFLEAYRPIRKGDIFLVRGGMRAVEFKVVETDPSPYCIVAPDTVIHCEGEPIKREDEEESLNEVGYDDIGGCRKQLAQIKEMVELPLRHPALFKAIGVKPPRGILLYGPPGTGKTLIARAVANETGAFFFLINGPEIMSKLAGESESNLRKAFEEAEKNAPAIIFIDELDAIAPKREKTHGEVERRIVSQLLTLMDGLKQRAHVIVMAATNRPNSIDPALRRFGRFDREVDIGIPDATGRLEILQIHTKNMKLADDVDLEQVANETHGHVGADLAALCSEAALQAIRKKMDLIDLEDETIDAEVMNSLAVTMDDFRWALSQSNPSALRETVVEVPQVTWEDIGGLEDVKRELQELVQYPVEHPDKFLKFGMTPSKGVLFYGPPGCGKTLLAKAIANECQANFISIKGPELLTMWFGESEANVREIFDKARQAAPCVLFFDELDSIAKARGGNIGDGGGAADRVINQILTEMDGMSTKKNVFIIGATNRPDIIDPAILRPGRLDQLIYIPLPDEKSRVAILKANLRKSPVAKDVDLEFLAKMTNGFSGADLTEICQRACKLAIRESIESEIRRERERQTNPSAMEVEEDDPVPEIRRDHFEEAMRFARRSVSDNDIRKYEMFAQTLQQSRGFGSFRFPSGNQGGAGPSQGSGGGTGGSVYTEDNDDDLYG

[2] = molecular target: T1, Transitional endoplasmic reticulum ATPase; experiment: Inhibition of p97 in human HeLa cells assessed as reduction in proteasomal turnover of p97-dependent reporter substrate UbG76V-GFP incubated for 120 mins by GFP fluorescence imaging
Target sequence in this assay (P55072 whole entry): as above

[3] = Inhibition of proteasomal turnover of p97-independent ODD-luciferase reporter substrate in human HeLa cells incubated for 120 mins by luciferase reporter gene assay; type: functional, cell-based; conditions: 2 h
How it was run: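 HeLa cells co-expressing UbG76V-GFP and ODD-Luc were seeded at 5000/well in clear DMEM with 2.5% FBS. They were pretreated with 4 μM MG132 for 60 min at 37 °C, washed with PBS, then given cycloheximide plus compound for 120 min at 37 °C and washed. GFP was read by high-content confocal imaging, then luminescence after 10 min with D-luciferin at r.t. IC50 was fitted from quadruplicates.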

[4] = Inhibition of yeast Cdc48 T532C mutant assessed as reduction in ATPase activity measured after 60 mins by biomol green reagent based assay; design: species or system Saccharomyces cerevisiae
How it was run: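 Yeast Cdc48 ATPase activity with 200 μM ATP in Tris pH 7.4 buffer containing MgCl2, EDTA, TCEP and Triton X-100, 60 min at room temperature. Biomol Green read at 635 nm. Eight-dose titration; IC50 from six replicates.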

[5] = Selectivity ratio of IC50 for antiproliferative activity against NMS-873-resistant human HCT-116 cells to IC50 for antiproliferative activity against human HCT-116 cells; type: functional
[6] = molecular target: T1, Transitional endoplasmic reticulum ATPase; experiment: Irreversible inhibition of p97 in human HeLa cells assessed as reduction in p97-dependent reporter substrate UbG76V-GFP degradation preincubated followed by washout and measured after 17 hrs by luciferase reporter gene assay; type: cell-based; conditions: in the assay text read “GFP fluorescence assay” for “luciferase reporter gene assay”
How it was run: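 HeLa cells expressing UbG76V-GFP/ODD-Luc, 5000 cells/well in DMEM with 2.5% FBS. Pretreated with 4 μM MG132 for 60 min at 37 °C, PBS-washed, then given cycloheximide plus compound for 120 min. After washout, GFP decay followed in cycloheximide for an additional 17 h. GFP read by high-content imaging; luciferase read with D-luciferin; quadruplicates.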
Target sequence in this assay (P55072 2-806 limits assumed): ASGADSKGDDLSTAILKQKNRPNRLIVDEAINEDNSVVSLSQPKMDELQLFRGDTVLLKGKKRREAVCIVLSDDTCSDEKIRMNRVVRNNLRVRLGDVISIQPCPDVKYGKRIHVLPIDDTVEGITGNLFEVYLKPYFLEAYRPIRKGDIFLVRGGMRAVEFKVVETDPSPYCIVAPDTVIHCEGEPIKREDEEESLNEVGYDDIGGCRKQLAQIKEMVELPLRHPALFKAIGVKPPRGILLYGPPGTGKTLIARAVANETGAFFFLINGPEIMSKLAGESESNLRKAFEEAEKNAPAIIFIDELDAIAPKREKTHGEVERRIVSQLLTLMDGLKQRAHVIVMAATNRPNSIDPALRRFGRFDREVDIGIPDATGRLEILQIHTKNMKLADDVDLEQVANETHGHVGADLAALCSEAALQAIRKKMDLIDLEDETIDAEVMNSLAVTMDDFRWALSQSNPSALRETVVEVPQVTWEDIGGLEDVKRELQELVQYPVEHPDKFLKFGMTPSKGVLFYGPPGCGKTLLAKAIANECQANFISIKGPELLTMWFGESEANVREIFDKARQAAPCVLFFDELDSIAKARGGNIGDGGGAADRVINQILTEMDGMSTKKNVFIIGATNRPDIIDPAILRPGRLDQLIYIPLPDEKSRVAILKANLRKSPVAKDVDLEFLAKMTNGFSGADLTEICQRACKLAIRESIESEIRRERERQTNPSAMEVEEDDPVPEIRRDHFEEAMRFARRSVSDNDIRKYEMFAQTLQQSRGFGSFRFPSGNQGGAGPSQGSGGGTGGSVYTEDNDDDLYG

inhibition [6] | Structure (SMILES) | pIC50 [1] | pIC50 [2] | pIC50 [3] | pIC50 [4] | Selectivity ratio [5]
 | O=C(O)/C=C/c1ccc2c(c1)OCO2 | < 4.52 | < 4.52 | < 4.52 |  | 
 | O=[N+]([O-])/C=C/c1ccc2c(c1)OCO2 | 5.77 | 5.80 | 5.41 |  | 
 | C=CC(=O)Nc1ccc2ncnc(Nc3ccc(-c4ccccc4)cc3)c2c1 | 5.00 | 4.74 | 4.96 |  | 
 | O=[N+]([O-])/C=C/c1ccc(F)c(Br)c1 | 5.77 | 5.74 | 5.70 |  | 
 | CCC(=O)Oc1ccc(/C=C/[N+](=O)[O-])cc1OC | 5.47 | 5.37 | 5.80 |  | 
 | Cc1ccc(-c2c(C(=O)CF)n(CCCO)c3ncnc(N)c23)cc1 | < 4.52 | 4.33 | 4.41 |  | 
 | CC(C)(C)n1nc(-c2ccc3ccccc3c2)c2c(N)ncnc21 | < 4.00 | < 4.52 | < 4.52 | < 4.00 | 
 | Cc1cc(OCc2nnc(SC3CCCC3)n2-c2cccnc2)ccc1-c1ccc(S(C)(=O)=O)cc1 |  |  |  |  | 4.5
 | COc1cc(/C=C/[N+](=O)[O-])ccc1O | 4.89 | 5.17 | 5.30 |  | 
 | Cc1ccc(-c2c(C(=O)CCl)n(CCCO)c3ncnc(N)c23)cc1 | 5.41 | 5.24 | 5.40 |  | 
 | CC(C)(C)n1nc(-c2ccccc2)c2c(N)ncnc21 | < 4.00 | < 4.52 | < 4.52 | < 4.00 | 
 | CNc1ncnc2c1c(-c1ccc3ccccc3c1)nn2C(C)(C)C | < 4.30 | < 4.52 | < 4.52 |  | 
 | O=[N+]([O-])/C=C/c1cccnc1 | 6.15 | 5.54 | 5.52 |  | 
 | Cc1ccc(C(=O)C#Cc2ccccc2)cc1 | 6.70 | 5.47 | 5.28 |  | 
 | CC(C)(C)n1nc(-c2ccccc2)c2c(NC(=O)CCl)ncnc21 | 5.35 | 4.51 | < 4.52 | 4.46 | 
 | C=CC(=O)N(C(=O)C=C)c1ncnc2c1c(-c1ccc3ccccc3c1)nn2C(C)(C)C | 5.89 | 5.60 | < 4.52 | 4.66 | 
 | CC1(C)C(N(O)C(=O)Nc2ccc(Cl)cc2)N(c2ccc(Cl)cc2)C(=O)N1CC(=O)N/N=C/C=C/c1ccc([N+](=O)[O-])o1 (stereo not given) | < 4.52 | 5.43 |  |  | 
 | COc1cc(/C=C/[N+](=O)[O-])ccc1OC(C)=O | 5.44 | 5.24 | 5.64 |  | 
 | COc1ccc(/C=C/[N+](=O)[O-])cc1OC | 5.51 | 5.72 | 5.74 |  | 
 | C=CC(=O)N(C(=O)C=C)c1ncnc2c1c(-c1ccc(-c3ccccc3)cc1)nn2C(C)(C)C | 6.05 | 5.21 | < 4.52 |  | 
inactive | CC(C)C[C@@H](C=O)NC(=O)[C@@H](CC(C)C)NC(=O)[C@H](CC(C)C)NC(=O)OCc1ccccc1 (Cbz-Leu-[dL]-Leu-aldehyde) |  |  |  |  | 
 | C=CC(=O)Nc1ncnc2c1c(-c1ccc3ccccc3c1)nn2C(C)(C)C | 5.52 | 5.70 | < 4.52 | 4.62 | 
 | C=CC(=O)N(C(=O)C=C)c1ncnc2c1c(-c1ccccc1)nn2C(C)(C)C | 5.96 | 5.27 | < 4.52 | 4.59 | 
 | CC(C)(C)n1nc(-c2ccc(-c3ccccc3)cc2)c2c(N)ncnc21 | < 4.30 | < 4.52 | < 4.52 |  | 
 | O=[N+]([O-])/C=C/c1cccc([N+](=O)[O-])c1 | 5.92 | 5.77 | 5.40 |  | 
 | O=[N+]([O-])/C=C/c1c(F)c(F)c(F)c(F)c1F | 5.62 | 5.57 | 5.68 |  | 
 | C=CC(=O)Nc1ncnc2c1c(-c1ccc(-c3ccccc3)cc1)nn2C(C)(C)C | 5.55 | 5.68 | < 4.52 |  | 
 | COc1cc(/C=C/[N+](=O)[O-])ccc1OC(=O)c1ccccc1 | 5.70 | 5.24 | 5.00 |  | 

— ChEMBL document CHEMBL4732155 (Eur J Med Chem, 2021)
